# Measurements from different studies.
# Protocols differ between the studies behind these lines.
# SLC6A4: Sodium-dependent serotonin transporter (SLC6A4, Homo sapiens, UniProt P31645)
# rep main protease: Replicase polyprotein 1ab, main protease (rep, Porcine epidemic diarrhea virus, UniProt P0C6Y4)
Structure (SMILES),target,read-out,mode,method,tested at,quantity,result
CNC(=O)[C@@]12C[C@@H]1[C@@H](n1cnc3c(NCc4cccc(Cl)c4)nc(C#Cc4ccc(Cl)s4)nc31)[C@H](O)[C@@H]2O,SLC6A4,ligand displacement,,radioligand,10 µM,inhibition,10%
COc1cc(CNC(=O)c2ccccc2C)cc(Br)c1OC,rep main protease,enzyme activity,inhibitor,FRET,10 µM,inhibition,92.8%
CCOC(=O)[C@@]12C[C@@H]1[C@@H](n1cnc3c(NCCO)nc(C#Cc4ccc(Cl)s4)nc31)[C@H](O)[C@@H]2O,SLC6A4,ligand displacement,,radioligand,10 µM,inhibition,-8%
COc1cc(CNC(=O)c2ccc3ccccc3n2)cc(Br)c1OC,rep main protease,enzyme activity,inhibitor,FRET,10 µM,inhibition,85.2%
CCCCC(=O)Nc1ccc(-c2ccc3ncn(CCC)c(=O)c3c2)cn1,"Mitogen-activated protein kinase kinase kinase 20 (MAP3K20, Homo sapiens, UniProt Q9NYL2)",binding,,competition with immobilised ligand,0.5 µM,remaining binding,54%
C1=C/COCc2cc(ccc2OCCN2CCCC2)Nc2nccc(n2)-c2cccc(c2)COC/1,"Calcium/calmodulin-dependent protein kinase type 1D (CAMK1D, Homo sapiens, UniProt Q8IU85)",binding,,,0.1 µM,remaining binding,63%
COc1cc(CNC(=O)c2ccccc2SC)cc(Br)c1OC,"Replicase polyprotein 1ab, papain-like protease (rep, Porcine epidemic diarrhea virus, UniProt P0C6Y4)",enzyme activity,inhibitor,FRET,10 µM,inhibition,18.8%
Cc1cc(O)c(-c2ccc([C@@H](C)CN(C)C)cc2)c2c1[nH]c(=O)c1sccc12,"SRSF protein kinase 2 (SRPK2, Homo sapiens, UniProt P78362)",enzyme activity,inhibitor,,0.1 µM,inhibition,-3.6%
CCOC(=O)[C@@]12C[C@@H]1[C@@H](n1ccc3c(NCCCCc4ccccc4)nc(C#Cc4ccccc4)nc31)[C@H](O)[C@@H]2O,SLC6A4,ligand displacement,,radioligand,10 µM,inhibition,9%
